Measured values as given in ChEMBL document CHEMBL2069266, “An expeditious regioselective synthesis of novel bioactive indole-substituted chromene derivatives via one-pot three-component reaction” (2012).

How the values were obtained:
Assay type in all cases: functional
Conditions in all cases: read-out: DIZ
Salmonella enterica = experiment: Antibacterial activity against Salmonella enterica at 12 ug/well after 24 hrs by agar well diffusion method
How it was run: (§1)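 Colonies subcultured from nutrient agar into nutrient broth, grown 37 °C for 18 h, then inoculated onto Mueller-Hinton agar plates (four plates). Wells cut with sterile 5 mm glass tube; […] of 100 µg/ml DMSO solution added per well; incubated 37 °C for 24 h before reading inhibition. Data from duplicate or triplicate experiments.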

Micrococcus luteus = experiment: Antibacterial activity against Micrococcus luteus at 12 ug/well after 24 hrs by agar well diffusion method; how it was run: as §1
Pseudomonas aeruginosa = experiment: Antibacterial activity against Pseudomonas aeruginosa at 12 ug/well after 24 hrs by agar well diffusion method; how it was run: as §1
Bacillus subtilis = experiment: Antibacterial activity against Bacillus subtilis at 12 ug/well after 24 hrs by agar well diffusion method; how it was run: as §1

| Compound | zone of inhibition at 12 µg/disc (Salmonella enterica) | zone of inhibition at 12 µg/disc (Micrococcus luteus) | zone of inhibition at 12 µg/disc (Pseudomonas aeruginosa) | zone of inhibition at 12 µg/disc (Bacillus subtilis) |
| --- | --- | --- | --- | --- |
| CN(C)[C@@H]1C(O)=C(C(N)=O)C(=O)[C@@]2(O)C(O)=C3C(=O)c4c(O)cccc4[C@@](C)(O)[C@H]3C[C@@H]12 [TETRACYCLINE] | 7 mm | 16 mm | 18 mm | 14 mm |
| NC1=C(C(=O)c2c[nH]c3ccc(Br)cc23)C(c2ccc(C3C(C(=O)c4c[nH]c5ccc(Br)cc45)=C(N)Oc4ccc5ccccc5c43)cc2)c2c(ccc3ccccc23)O1 (centres undefined) |  | 30 mm |  | 6 mm |
| NC1=C(C(=O)c2c[nH]c3ccccc23)C(c2ccc(C3C(C(=O)c4c[nH]c5ccccc45)=C(N)Oc4ccc5ccccc5c43)cc2)c2c(ccc3ccccc23)O1 (centres undefined) |  | 7 mm |  |  |
| NC1=C(C(=O)c2c[nH]c3ccc(Br)cc23)C(c2ccc(Cl)cc2Cl)c2c(ccc3ccccc23)O1 (centres undefined) |  | 30 mm |  |  |
| NC1=C(C(=O)c2c[nH]c3ccc(Br)cc23)C(c2ccc(Cl)cc2)c2c(ccc3ccccc23)O1 (centres undefined) |  | 45 mm |  | 6 mm |
| NC1=C(C(=O)c2c[nH]c3ccccc23)C(c2ccc(F)cc2)c2c(ccc3ccccc23)O1 (centres undefined) | 6 mm | 30 mm |  | 11 mm |
| NC1=C(C(=O)c2c[nH]c3ccccc23)C(c2cccc([N+](=O)[O-])c2)c2c(ccc3ccccc23)O1 (centres undefined) |  | 29 mm |  | 8 mm |
| NC1=C(C(=O)c2c[nH]c3ccccc23)C(c2ccc(Cl)cc2)c2c(ccc3ccccc23)O1 (centres undefined) | 17 mm | 8 mm |  |  |
| NC1=C(C(=O)c2c[nH]c3ccccc23)C(c2ccc(Br)cc2)c2c(ccc3ccccc23)O1 (centres undefined) |  | 10 mm |  |  |
| CC[C@H]1OC(=O)[C@H](C)[C@@H](O[C@H]2C[C@@](C)(OC)[C@@H](O)[C@H](C)O2)[C@H](C)[C@@H](O[C@@H]2O[C@H](C)C[C@H](N(C)C)[C@H]2O)[C@](C)(O)C[C@@H](C)C(=O)[C@H](C)[C@@H](O)[C@]1(C)O [ERYTHROMYCIN] | 8 mm | 10 mm | 10 mm | 12 mm |
| NC1=C(C(=O)c2c[nH]c3ccc(Br)cc23)C(c2cccnc2)c2c(ccc3ccccc23)O1 (centres undefined) | 6 mm | 11 mm |  |  |
| Cc1[nH]c2ccccc2c1C(=O)C1=C(N)Oc2ccc3ccccc3c2C1c1ccc(Cl)cc1Cl (centres undefined) | 15 mm | 50 mm | 15 mm |  |
| COc1cccc(C2C(C(=O)c3c[nH]c4ccccc34)=C(N)Oc3ccc4ccccc4c32)c1 (centres undefined) |  | 35 mm | 17 mm |  |
